{"source": "ChEMBL document CHEMBL2073884", "about": "“Functional characterization of pH-sensitive organic anion transporting polypeptide OATP-B in human” (J Pharmacol Exp Ther, 2004)", "molecules": {"B1": {"name": "Solute carrier organic anion transporter family member 2B1 (Homo sapiens) (protein)", "chain": "MGPRIGPAGEVPQVPDKETKATMGTENTPGGKASPDPQDVRPSVFHNIKLFVLCHSLLQLAQLMISGYLKSSISTVEKRFGLSSQTSGLLASFNEVGNTALIVFVSYFGSRVHRPRMIGYGAILVALAGLLMTLPHFISEPYRYDNTSPEDMPQDFKASLCLPTTSAPASAPSNGNCSSYTETQHLSVVGIMFVAQTLLGVGGVPIQPFGISYIDDFAHNSNSPLYLGILFAVTMMGPGLAFGLGSLMLRLYVDINQMPEGGISLTIKDPRWVGAWWLGFLIAAGAVALAAIPYFFFPKEMPKEKRELQFRRKVLAVTDSPARKGKDSPSKQSPGESTKKQDGLVQIAPNLTVIQFIKVFPRVLLQTLRHPIFLLVVLSQVCLSSMAAGMATFLPKFLERQFSITASYANLLIGCLSFPSVIVGIVVGGVLVKRLHLGPVGCGALCLLGMLLCLFFSLPLFFIGCSSHQIAGITHQTSAHPGLELSPSCMEACSCPLDGFNPVCDPSTRVEYITPCHAGCSSWVVQDALDNSQVFYTNCSCVVEGNPVLAGSCDSTCSHLVVPFLLLVSLGSALACLTHTPSFMLILRGVKKEDKTLAVGIQFMFLRILAWMPSPVIHGSAIDTTCVHWALSCGRRAVCRYYNNDLLRNRFIGLQFFFKTGSVICFALVLAVLRQQDKEARTKESRSSPAVEQQLLVSGPGKKPEDSRV"}}, "format_in_all_cases": "functional, cell-based", "key": {"[1]": {"molecular_target": "T1, Solute carrier organic anion transporter family member 2B1 (Homo sapiens, UniProt O94956)", "T1 sequence (O94956 whole entry)": "B1 chain", "experiment": "TP_TRANSPORTER: uptake (pH 7.4) of Lactate at a concentration of 1.91 u M in OATP-B-expressing HEK293 cells", "settings": "hek293, pH 7.4, 1.91 µM", "how_it_was_run": "(§1)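 HEK293 cells transiently transfected with pcDNA3/OATP-B (calcium phosphate) or empty vector were used 40-48 h later. Suspensions were preincubated 20 min at 37°C in HEPES saline (pH 7.4), then incubated 10 min in MES/Tris-buffered uptake medium (pH 5.0 or 7.4). Cells were separated by silicone-oil centrifugal filtration. Uptake was inulin-corrected, expressed as µL/mg protein, and mock-subtracted; n=3-4.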"}, "[2]": {"molecular_target": "T1, Solute carrier organic anion transporter family member 2B1", "experiment": "TP_TRANSPORTER: uptake (pH 5.0) of Lactate at a concentration of 1.91 u M in OATP-B-expressing HEK293 cells", "settings": "hek293, pH 5, 1.91 µM", "how_it_was_run": "as §1"}, "[3]": {"molecular_target": "T1, Solute carrier organic anion transporter family member 2B1", "experiment": "TP_TRANSPORTER: uptake (pH 7.4) of Estradiol-17beta-D-glucuronide at a concentration of 5.72 nM in OATP-B-expressing HEK293 cells", "settings": "hek293, pH 7.4, 0.00572 µM", "how_it_was_run": "(§2)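 HEK293 cells transiently transfected with OATP-B cDNA (calcium phosphate) or vector alone (mock), used 40-48 h later as suspensions. Preincubated 20 min at 37°C in HEPES buffer pH 7.4, then incubated with radiolabeled compound in uptake medium pH 5.0 or 7.4. DHEAS was taken up for 5 min; estradiol-17ß-glucuronide for 10 min. Cells separated by silicone oil/paraffin centrifugal filtration and counted by scintillation. Uptake (µL/mg protein) corrected for [14C]inulin adsorption; mock subtracted; n=3 or 4.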"}, "[4]": {"molecular_target": "T1, Solute carrier organic anion transporter family member 2B1", "experiment": "TP_TRANSPORTER: uptake (pH 5.0) of Estradiol-17beta-D-glucuronide at a concentration of 5.72 nM in OATP-B-expressing HEK293 cells", "settings": "hek293, pH 5, 0.00572 µM", "how_it_was_run": "as §2"}, "[5]": {"molecular_target": "T1, Solute carrier organic anion transporter family member 2B1", "experiment": "TP_TRANSPORTER: uptake (pH 5.0) of Estrone-3-sulfate at a concentration of 5.43 nM in OATP-B-expressing HEK293 cells", "settings": "hek293, pH 5, 0.00543 µM", "how_it_was_run": "(§3)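 OATP-B- or vector-transfected HEK293 cells were harvested 40-48 h after transfection and preincubated 20 min at 37°C in pH 7.4 HEPES saline. [3H]estrone-3-sulfate uptake was run for 1 min in uptake medium at pH 5.0 or 7.4 and stopped by silicone-oil centrifugal filtration. Radioactivity was counted by scintillation, corrected for [14C]inulin adsorption and given as µL/mg protein. Mock uptake was subtracted; n=3-4.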"}, "[6]": {"molecular_target": "T1, Solute carrier organic anion transporter family member 2B1", "experiment": "TP_TRANSPORTER: uptake (pH 7.4) of Estrone-3-sulfate at a concentration of 5.43 nM in OATP-B-expressing HEK293 cells", "settings": "hek293, pH 7.4, 0.00543 µM", "how_it_was_run": "as §3"}, "[7]": {"molecular_target": "T1, Solute carrier organic anion transporter family member 2B1", "experiment": "TP_TRANSPORTER: uptake (pH 5.0) of Fexofenadine at a concentration of 10 u M in OATP-B-expressing HEK293 cells", "settings": "hek293, pH 5, 10 µM", "how_it_was_run": "(§4)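 Transiently transfected OATP-B or mock HEK293 cells were preincubated 20 min at 37°C (pH 7.4), then exposed for 30 min to uptake medium at pH 5.0 or 7.4. Pellets were collected through silicone oil, sonicated, extracted in 50% methanol, dried and quantified by HPLC (ODS column, fluorescence ex 240/em 290 nm). Results are µL/mg protein after mock subtraction; n=3-4.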"}, "[8]": {"molecular_target": "T1, Solute carrier organic anion transporter family member 2B1", "experiment": "TP_TRANSPORTER: uptake (pH 7.4) of Fexofenadine at a concentration of 10 u M in OATP-B-expressing HEK293 cells", "settings": "hek293, pH 7.4, 10 µM", "how_it_was_run": "as §4"}, "[9]": {"molecular_target": "T1, Solute carrier organic anion transporter family member 2B1", "experiment": "TP_TRANSPORTER: uptake (pH 5.0) of Dehydroepiandrosterone-3-sulfate at a concentration of 2.98 nM in OATP-B-expressing HEK293 cells", "settings": "hek293, pH 5, 0.00298 µM", "how_it_was_run": "as §2"}, "[10]": {"molecular_target": "T1, Solute carrier organic anion transporter family member 2B1", "experiment": "TP_TRANSPORTER: uptake (pH 7.4) of Dehydroepiandrosterone-3-sulfate at a concentration of 2.98 nM in OATP-B-expressing HEK293 cells", "settings": "hek293, pH 7.4, 0.00298 µM", "how_it_was_run": "as §2"}, "[11]": {"molecular_target": "T1, Solute carrier organic anion transporter family member 2B1", "experiment": "TP_TRANSPORTER: uptake (pH 7.4) of Pravastatin at a concentration of 14.7 u M in OATP-B-expressing HEK293 cells", "settings": "hek293, pH 7.4, 14.7 µM", "how_it_was_run": "as §1"}, "[12]": {"molecular_target": "T1, Solute carrier organic anion transporter family member 2B1", "experiment": "TP_TRANSPORTER: uptake (pH 5.0) of Pravastatin at a concentration of 14.7 u M in OATP-B-expressing HEK293 cells", "settings": "hek293, pH 5, 14.7 µM", "how_it_was_run": "as §1"}, "[13]": {"substrate": "C[C@]12CC[C@@H]3c4ccc(OS(=O)(=O)O)cc4CC[C@H]3[C@@H]1CCC2=O", "experiment": "TP_TRANSPORTER: uptake (pH 7.4) in OATP-B-expressing HEK293 cells", "how_it_was_run": "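OATP-B- or mock-transfected HEK293 suspensions. Preincubated 20 min at 37°C at pH 7.4, then substrate uptake in medium at pH 7.4 (Tris-adjusted). Uptake was separated by centrifugal filtration through oil and measured by scintillation, or by HPLC-fluorescence for fexofenadine. Expressed as cell-to-medium ratio (µL/mg protein), corrected by [14C]inulin space; OATP-B-specific = transfected minus mock; n=3 or 4.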"}, "[14]": {"substrate": "C[C@]12CC[C@@H]3c4ccc(OS(=O)(=O)O)cc4CC[C@H]3[C@@H]1CCC2=O", "experiment": "(§5) TP_TRANSPORTER: uptake (pH 5.0) in OATP-B-expressing HEK293 cells"}, "[15]": {"substrate": "CC[C@H](C)C(=O)O[C@H]1C[C@H](O)C=C2C=C[C@H](C)[C@H](CC[C@@H](O)C[C@@H](O)CC(=O)O)[C@H]21", "experiment": "as §5"}}, "data": [{"molecule": "C[C@@H](O)C(=O)O", "note": "[D-LACTIC ACID]", "values": [{"measurement": "Activity", "setting": "[1]", "value": "is not a substrate [-]"}, {"measurement": "Activity", "setting": "[2]", "value": "is not a substrate [-]"}]}, {"molecule": "C[C@]12CC[C@@H]3c4ccc(O)cc4CC[C@H]3[C@@H]1CC[C@@H]2O[C@@H]1O[C@H](C(=O)O)[C@@H](O)[C@H](O)[C@H]1O", "note": "[ESTRADIOL 17B GLUCURONIDE]", "values": [{"measurement": "Activity", "setting": "[3]", "value": "is not a substrate [-]"}, {"measurement": "Activity", "setting": "[4]", "value": "is not a substrate [-]"}]}, {"molecule": "C[C@]12CC[C@@H]3c4ccc(OS(=O)(=O)O)cc4CC[C@H]3[C@@H]1CCC2=O", "note": "[ESTRONE SULFURIC ACID]", "values": [{"measurement": "Activity", "setting": "[5]", "value": "substrate [+]"}, {"measurement": "Activity", "setting": "[6]", "value": "substrate [+]"}]}, {"molecule": "CC(C)(C(=O)O)c1ccc(C(O)CCCN2CCC(C(O)(c3ccccc3)c3ccccc3)CC2)cc1", "note": "(stereo not given) [FEXOFENADINE]", "values": [{"measurement": "Activity", "setting": "[7]", "value": "substrate [+]"}, {"measurement": "Activity", "setting": "[8]", "value": "substrate [+]"}]}, {"molecule": "C[C@]12CC[C@H](OS(=O)(=O)O)CC1=CC[C@@H]1[C@@H]2CC[C@]2(C)C(=O)CC[C@@H]12", "note": "[PRASTERONE SULFURIC ACID]", "values": [{"measurement": "Activity", "setting": "[9]", "value": "substrate [+]"}, {"measurement": "Activity", "setting": "[10]", "value": "substrate [+]"}]}, {"molecule": "CC[C@H](C)C(=O)O[C@H]1C[C@H](O)C=C2C=C[C@H](C)[C@H](CC[C@@H](O)C[C@@H](O)CC(=O)O)[C@H]21", "note": "[PRAVASTATIN]", "values": [{"measurement": "Activity", "setting": "[11]", "value": "is not a substrate [-]"}, {"measurement": "Activity", "setting": "[12]", "value": "substrate [+]"}]}, {"molecule": "B1", "values": [{"measurement": "Km", "setting": "[13]", "value": 8.09, "unit": "µM"}, {"measurement": "Km", "setting": "[14]", "value": 13.1, "unit": "µM"}, {"measurement": "Km", "setting": "[15]", "value": 2250, "unit": "µM"}]}]}
